# High-throughput results deposited in PubChem by Columbia University Molecular Screening Center.
# This is one part of a sample in which hits are shown more often than they occur.
# INS promoter act: TRM-6 insulin promoter activation. TRM-6 cells (human fetal islet line), insulin promoter eGFP reporter, imaging; plate-scaled: unstimulated 0, stimulated control 100. activation, % at 2 µM. 130,000 compounds, 0.81% hits. AID 1296;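 active = activation at 2 µM above a set limit, confirmed on inspection of the cell images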;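 note: share of cells whose green reporter signal exceeds an intensity cutoff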
#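 test system = TRM-6 insulin promoter–eGFP reporter cells | benchmarks = stimulated versus unstimulated wells as plate controls | read-out basis = percent cells above green-intensity threshold, converted to percent activation versus plate controls | detection = fixed-cell fluorescence microscopy, eGFP plus Hoechst | incubation = tamoxifen pre-incubation 15 h overnight, then compound exposure 48 h at 37 °C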
# Active calls of the source: *.
SMILES,INS promoter act
c1ccc(C2OCCN3CCCCC23)cc1 (stereo not drawn),214
CC(=O)c1cn(CCCOc2ccccc2)c2ccccc12,0
CC(C)NC(=O)c1ccc(N2CC3CC(C2)c2cccc(=O)n2C3)c([N+](=O)[O-])c1 (stereo not drawn),0
O=C(c1ccco1)C12CN3CN(CN(C3)C1)C2,0
O=P(C(c1ccc2c(c1)OCO2)N1CCOCC1)(N1CCOCC1)N1CCOCC1 (stereo not drawn),0
Cc1nn(-c2ccccc2)c2c1C(c1ccc3c(c1)OCO3)SCC(=O)N2 (stereo not drawn),-79
CCCCn1c(O)c(C(CC)=NCc2ccc(F)cc2)c(=O)[nH]c1=O,-83
O=c1c2ccccc2nc(/C=C/c2ccc([N+](=O)[O-])o2)n1-c1ccc(O)cc1,525*
C=CCn1c(O)c(C(CC)=NCCc2ccccc2)c(=O)[nH]c1=O,550*
CCC(C)n1c(O)c(/C=N/NC(=O)c2ccncc2)c(=O)[nH]c1=S (stereo not drawn),0
O=C1CCN(C(=O)C(Cl)Cl)N1,-7
c1ccc2c(CNC3CCCCCC3)c[nH]c2c1,-4
Cc1cc(C(=O)N2CCC3(CC2)OCCO3)cs1,-4
Cc1noc(C)c1C(=O)N1CCC2(CC1)OCCO2,-8
COc1ccc(O)c(C(C)(C)C)c1,-7
CC(=O)CC(=O)C1C(=O)N(C)C(=O)N(C)C1=O,-6
CCN1CC2([N+](=O)[O-])CC=C(Cl)C([N+](=O)[O-])(C1)C2 (stereo not drawn),0
O=C(Cn1nc(-c2ccc(Cl)cc2)ccc1=O)N1CCC2(CC1)OCCO2,0
COc1ccc(-n2c(C)cc(C(=O)C[N+]34CCN(CC3)CC4)c2C)cc1,7
C(#CCN1CCOCC1)COCC#Cc1ccccc1,79*
COc1ccc(C(=O)C(Cc2ccccc2)N(C)C)cc1 (stereo not drawn),4
CC1(C)COC(Nc2cccc(Cl)c2)=N1,-3
O=C(c1ccc2c(c1)ncn2-c1ccc(F)cc1F)N1CCC2(CC1)OCCO2,486*
COc1ccc(C(=O)C(C)(C)NO)cc1,469*
Cc1c2ccncc2c(C)c2c1[nH]c1ccccc12,354*
SMILES,INS promoter act
CN(C)CP(=O)(O)CN(C)C=O,9
O=C1NC(=O)N(c2ccc(Br)cc2)C(=O)/C1=C/c1ccsc1,0
O=C(CCCOc1ccc(Cl)cc1Cl)N1CCC2(CC1)OCCO2,171
O=c1cc(C(F)(F)F)c2cc3c4c(c2o1)CCCN4CCC3,164*
Cn1nc(-c2ccc(OCC(=O)N3CCN(Cc4ccccc4)CC3)cc2)c2ccccc2c1=O,104
CCOc1ccc(-n2c(-c3ccoc3)nc3ccccc3c2=O)cc1,4
COc1ccc(/C=C2/C(=O)NC(=O)N(c3ccc(C)c(C)c3)C2=O)cc1CN1C(=O)c2ccccc2C1=O,2
CC(C)CCCn1c(O)c(/C=C2/C=CC=N2)c(=O)[nH]c1=O,128
Cc1cc(C(=O)CS(=O)(=O)c2ccccc2)cc(C)c1OC(=O)N(C)C,0
C=CCn1c(O)c(C(C)=NCCc2ccccc2)c(=O)[nH]c1=O,0
Cc1ccc(-c2ccc(=O)n(CCC(=O)N3CCC4(CC3)OCCO4)n2)cc1,0
Cc1cc2c(C(C)C)c(O)c(O)c(C=O)c2c(O)c1-c1c(C)cc2c(C(C)C)c(O)c(O)c(C=O)c2c1O,-62
C[C@]12CCC(=O)C=C1CC[C@@H]1[C@@H]2C(=O)C[C@]2(C)C(=O)CC[C@@H]12,9
O=C(Cn1cc(C(=O)c2ccccc2F)c2ccccc21)NC1CC1,127
CSc1ncc(/C=C2/C(=O)NC(=O)N(c3ccc(Cl)cc3)C2=O)cn1,260*
Cc1cccc(CNCCc2ccccc2)n1,8
O=S(=O)(c1ccccc1)N1CN2CCN(C2)C1,-86
O=C(CNC1CCCCC1)N1CCC2(CC1)OCCO2,658*
CCOP(=O)(OCC)C(NC(=O)CN1C(=O)c2ccccc2S1(=O)=O)C(Cl)(Cl)Cl (stereo not drawn),-8
CCC1(CC)C(=O)NC(=Nc2cccc(C(F)(F)F)c2)NC1=O,-3
